Consider four compounds from ChEMBL document CHEMBL3352606, “Oligo-β-(1 → 3)-glucans: impact of thio-bridges on immunostimulating activities and the development of cancer stem cells” (J Med Chem, 2014).

Data set [1] is filed under the species Mus musculus. Description: Immunostimulation activity in BALB/c mouse assessed as stimulation of peritoneal macrophages measured […] post compound injection. The format is functional, organism-based. Put shortly: (§1)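 Mice were injected with oligosaccharides 1 or 4 days before. Peritoneal macrophages (1 × 10^7, in RPMI-1640 with 5% FCS) were incubated with HEMA particles, Giemsa-stained and differentially counted; cells with ≥3 particles were scored positive. Peripheral blood was scored the same way, using one heparinised drop from the orbital plexus. Mean of three experiments ± SD.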

The species entered for data set [2] is Mus musculus. Briefly: Immunostimulation activity in BALB/c mouse assessed as stimulation of […] neutrophils measured […] post compound injection. It counts as functional, organism-based. The essentials: as §1
The species entered for data set [3] is Mus musculus. Description: Immunostimulation activity in BALB/c mouse assessed as stimulation of monocytes measured […] post compound injection. The format is functional, organism-based. The essentials:
as §1

For data set [4], the species on record is Mus musculus. Description: Immunostimulation activity in BALB/c mouse assessed as production of IL-2 in splenocytes measured 1 to 3 days post compound injection. It counts as functional, organism-based. The essentials: (§2)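 Purified spleen cells (2 × 10^6/mL in RPMI 1640 with 5% FCS) were cultured for 72 h at 37 °C, 5% CO2; 1 μg Concanavalin A was added to positive-control wells. Supernatants were filtered at 0.45 μm and IL-2 was measured by mouse IL-2 ELISA kit. Mean of three experiments ± SD; PBS-injected mice served as controls.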

Data set [5] has as its system Mus musculus. Briefly: Immunostimulation activity in BALB/c mouse assessed as production of […] in peripheral blood at 100 ug, ip by EIA. It counts as functional, organism-based. Put shortly:
(§3)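 BALB/c mice received 100 μg oligosaccharide i.p., or PBS. Mice were sacrificed at intervals and serum was stored at −80 °C for ≤1 week. IL-1β and TNF-α were measured by ELISA at 450 nm with 570 nm correction, against a standard curve run with each assay (linear regression). Mean of three experiments ± SD.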

The test system of data set [6] is Mus musculus. Description: Immunostimulation activity in BALB/c mouse assessed as production of TNF-alpha in peripheral blood at 100 ug, ip by EIA. It counts as functional, organism-based. The essentials: as §3
For data set [7], the system named is Mus musculus. Briefly: Immunostimulation activity in BALB/c mouse assessed as production of IL-2 in conA-stimulated splenocytes at 100 ug, ip by EIA. The format is functional, organism-based. The essentials:
as §2

Data set [8] can be described thus: Downregulation of NF-kappaB expression in human Detroit 573 cells at by RT-PCR analysis. The format is ADME, cell-based. Put shortly: (§4)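 Total RNA was Trizol-extracted from control and treated cells (ZR-75-1 or Detroit 573; 10% heat-inactivated FCS, 37 °C, 5% CO2). 200 ng was taken through one-step RT-PCR: 30 min at 50 °C, 2 min at 95 °C, then 25 cycles with gene-specific annealing and extension. Products were run on 1.0% agarose, normalised to β-actin and quantified by densitometry. Three independent experiments, Student's t test.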

The test system of data set [9] is ZR-75-1. Description: Downregulation of CDC42 expression in human ZR-75-1 cells at by RT-PCR analysis. It counts as functional, cell-based. The essentials:
as §4

The nature of data set [10]: Upregulation of PKC expression in human Detroit 573 cells at by RT-PCR analysis. It counts as ADME, cell-based. Put shortly:
as §4

In data set [11] the test system is ZR-75-1. Briefly: Upregulation of PKC expression in human ZR-75-1 cells at by RT-PCR analysis. The format is functional, cell-based. Put shortly:
as §4

Data set [12] is described as follows: Downregulation of CDC25 expression in human Detroit 573 cells at by RT-PCR analysis. The format is ADME, cell-based. The essentials: as §4
Data set [13] concerns ZR-75-1. Briefly: Effect on CDC25 expression in human ZR-75-1 cells at by RT-PCR analysis. The format is functional, cell-based. Put shortly: as §4
Data set [14] is filed under the species Mus musculus. Briefly: Immunostimulation activity in BALB/c mouse assessed as stimulation of peritoneal macrophages measured […] in presence of polymyxin B. The format is functional, organism-based. The essentials: (§5)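 This is the HEMA-particle phagocytosis assay repeated with 10 μg/mL polymyxin B added to the samples. Peritoneal cells (1 × 10^7, RPMI-1640 with 5% FCS) and heparinised orbital-plexus blood were taken from mice injected with oligosaccharides 1 or 4 days before. Cells were Giemsa-stained, and those carrying ≥3 particles were scored positive.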

For data set [15], the species on record is Mus musculus. Description: Immunostimulation activity in BALB/c mouse assessed as stimulation of […] neutrophils measured […] in presence of polymyxin B. It counts as functional, organism-based. The essentials:
as §5

Data set [16] is filed under the species Mus musculus. Description: Immunostimulation activity in BALB/c mouse assessed as stimulation of monocytes measured […] post compound injection in presence of polymyxin B. It counts as functional, organism-based. The essentials: as §5
Data set [17] is filed under the species Mus musculus. Briefly: Immunostimulation activity in BALB/c mouse assessed as influx of peritoneal macrophages measured 1 to 3 days post compound injection. The format is functional, organism-based.
Data set [18] in a line: Upregulation of CDC42 expression in human Detroit 573 cells at by RT-PCR analysis. It counts as ADME, cell-based. The essentials: as §4
The test system of data set [19] is ZR-75-1. Description: Upregulation of NF-kappaB expression in human ZR-75-1 cells at by RT-PCR analysis. The format is functional, cell-based. The essentials:
as §4

Calls of active or inactive are those of the source. No cut-off for these calls is given here.

As to `OC[C@H]1O[C@@H](O[C@@H]2[C@@H](O)[C@H](O[C@@H]3[C@@H](O)[C@H](S[C@H]4[C@H](O)[C@@H](CO)OC(O)[C@@H]4O)O[C@H](CO)[C@H]3O)O[C@H](CO)[C@H]2O)[C@H](O)[C@@H](O)[C@@H]1O` (stereo partly specified), the outcome in data set [1], in data set [2], in [3], in data set [4], in data set [5] and in data set [6] was Active. The result in data set [7], in data set [9], in [11], in data set [14], in data set [15] and in [16] was Active. Also, in [17], the result was Active. Besides, the Activity entry in data set [8] is listed as “Non-toxic”; in data set [10] it was “Toxic”; in data set [12], “Non-toxic”. In data set [13], the result was inactive.
As for `OC[C@H]1O[C@@H](O[C@@H]2[C@@H](O)[C@H](S[C@@H]3[C@@H](O)[C@H](S[C@H]4[C@H](O)[C@@H](CO)OC(O)[C@@H]4O)O[C@H](CO)[C@H]3O)O[C@H](CO)[C@H]2O)[C@H](O)[C@@H](O)[C@@H]1O` (stereo partly specified), the result in data set [1], in data set [2], in data set [3], in data set [4], in [5] and in [6] was Active. For the same compound, the outcome in [7], in [11], in [14], in [15], in data set [16] and in [17] was Active. For the same compound, the Activity entry in data set [8] is “Toxic”; in data set [18] it was “Non-toxic”; in [10], “Toxic”.
Turning to `OC[C@H]1O[C@@H](O[C@@H]2[C@@H](O)[C@H](S[C@@H]3[C@@H](O)[C@H](O)O[C@H](CO)[C@H]3O)O[C@H](CO)[C@H]2O)[C@H](O)[C@@H](O)[C@@H]1O`, the result in data set [1], in [2], in data set [3], in [4], in [5] and in data set [6] was Active. Moreover, the result in data set [7], in [19], in data set [11], in [14], in [15] and in [16] was Active. Moreover, the outcome in data set [17] was Active. The results for the Activity entry in [8], in data set [10] and in data set [12] were “Non-toxic”, “Toxic” and “Non-toxic”, respectively. Also, the outcome in data set [13] was inactive.
For `OC[C@H]1O[C@@H](S[C@@H]2[C@@H](O)[C@H](S[C@H]3[C@H](O)[C@@H](CO)OC(O)[C@@H]3O)O[C@H](CO)[C@H]2O)[C@H](O)[C@@H](O)[C@@H]1O` (stereo partly specified), the outcome in data set [1], in data set [2], in [3], in data set [11], in data set [14] and in [15] was Active. Also, the outcome in data set [16] and in data set [17] was Active. Besides, the values for the Activity entry in data set [18], in data set [10] and in data set [12] were “Non-toxic”, “Toxic” and “Non-toxic”, respectively. Besides, the result in data set [13] was inactive.
